# According to ChEMBL document CHEMBL1944580, “Synthesis of novel sulfonamide-1,2,4-triazoles, 1,3,4-thiadiazoles and 1,3,4-oxadiazoles, as potential antibacterial and antifungal agents. Biological evaluation and conformational analysis studies” (2012):
# What was measured:
# [1] = system: Staphylococcus aureus; test: Antibacterial activity against Staphylococcus aureus ATCC 6538 after 24 hrs by micro dilution method; format: functional; conditions: ATCC 6538, 24 h
# In short: (§1)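 Microdilution MIC in 96-well plates. Bacterial suspensions adjusted in sterile saline to 1.0 × 10^5 CFU/ml, giving 1.0 × 10^4 cfu per well in LB broth. Compounds tested at up to 1 mg/ml. Plates incubated 24 h. MIC taken as the lowest concentration with no visible growth under a binocular microscope. OD at 655 nm was also read against a blank and the positive control. Streptomycin and ampicillin were the positive controls.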
# [2] = system: Bacillus cereus; test: Antibacterial activity against Bacillus cereus clinical isolate after 24 hrs by micro dilution method; format: functional; in short: as §1
# [3] = system: Micrococcus flavus; test: Antibacterial activity against Micrococcus flavus ATCC 10240 after 24 hrs by micro dilution method; format: functional; conditions: ATCC 10240, 24 h; in short: as §1
# [4] = system: Listeria monocytogenes; test: Antibacterial activity against Listeria monocytogenes NCTC 7973 after 24 hrs by micro dilution method; format: functional; conditions: NCTC 7973, 24 h; in short: as §1
# [5] = system: Pseudomonas aeruginosa; test: Antibacterial activity against Pseudomonas aeruginosa ATCC 27853 after 24 hrs by micro dilution method; format: functional; conditions: ATCC 27853, 24 h; in short: as §1
# [6] = system: Enterobacter cloacae; test: Antibacterial activity against Enterobacter cloacae human isolate after 24 hrs by micro dilution method; format: functional; in short: as §1
# [7] = system: Salmonella typhimurium; test: Antibacterial activity against Salmonella Typhimurium ATCC 13311 after 24 hrs by micro dilution method; format: functional, Salmonella enterica subsp. enterica serovar Typhimurium; conditions: Salmonella enterica, ATCC 13311, 24 h; in short: as §1
# [8] = system: Escherichia coli; test: Antibacterial activity against Escherichia coli ATCC 35210 after 24 hrs by micro dilution method; format: functional; conditions: ATCC 35210, 24 h; in short: as §1
# [9] = system: Staphylococcus aureus; test: Antibacterial activity against Staphylococcus aureus ATCC 6538 treated for 24 hrs followed by sub-cultivated for 72 hrs by micro dilution method; format: functional
# In short: (§2)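 2 µl from each well was serially subcultured into 100 µl fresh broth per well and incubated a further 72 h. MBC is the lowest concentration with no visible growth, taken as 99.5% killing of the original inoculum. Streptomycin and ampicillin were the positive controls.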
# [10] = system: Bacillus cereus; test: Antibacterial activity against Bacillus cereus clinical isolate treated for 24 hrs followed by sub-cultivated for 72 hrs by micro dilution method; format: functional; in short: as §2
# [11] = system: Micrococcus flavus; test: Antibacterial activity against Micrococcus flavus ATCC 10240 treated for 24 hrs followed by sub-cultivated for 72 hrs by micro dilution method; format: functional; in short: as §2
# [12] = system: Listeria monocytogenes; test: Antibacterial activity against Listeria monocytogenes NCTC 7973 treated for 24 hrs followed by sub-cultivated for 72 hrs by micro dilution method; format: functional; in short: as §2
# [13] = system: Pseudomonas aeruginosa; test: Antibacterial activity against Pseudomonas aeruginosa ATCC 27853 treated for 24 hrs followed by sub-cultivated for 72 hrs by micro dilution method; format: functional; in short: as §2
# [14] = system: Enterobacter cloacae; test: Antibacterial activity against Enterobacter cloacae human isolate treated for 24 hrs followed by sub-cultivated for 72 hrs by micro dilution method; format: functional; in short: as §2
# [15] = system: Salmonella typhimurium; test: Antibacterial activity against Salmonella Typhimurium ATCC 13311 treated for 24 hrs followed by sub-cultivated for 72 hrs by micro dilution method; format: functional, Salmonella enterica subsp. enterica serovar Typhimurium; conditions: Salmonella enterica; in short: as §2
# [16] = system: Escherichia coli; test: Antibacterial activity against Escherichia coli ATCC 35210 treated for 24 hrs followed by sub-cultivated for 72 hrs by micro dilution method; format: functional; in short: as §2
# [17] = system: Talaromyces funiculosus; test: Antifungal activity against Penicillium funiculosum ATCC 36839 after 72 hrs by serial dilution method; format: functional; conditions: ATCC 36839, 72 h
# In short: (§3)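 Modified microdilution MIC. Spores were washed from malt agar cultures with sterile 0.85% saline containing 0.1% Tween 80 and adjusted to about 1.0 × 10^5 per 100 µl well in malt broth. Compounds were dissolved in DMSO (1 mg/ml). Plates incubated 72 h at 28 °C. MIC is the lowest concentration with no visible growth under a binocular microscope. Bifonazole and ketoconazole were the references.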
# [18] = system: Penicillium ochrochloron; test: Antifungal activity against Penicillium ochrochloron ATCC 9112 after 72 hrs by serial dilution method; format: functional; conditions: ATCC 9112, 72 h; in short: as §3
# [19] = system: Trichoderma viride; test: Antifungal activity against Trichoderma viride IAM 5061 after 72 hrs by serial dilution method; format: functional; conditions: IAM 5061, 72 h; in short: as §3
# [20] = system: Aspergillus fumigatus; test: Antifungal activity against Aspergillus fumigatus human isolate after 72 hrs by serial dilution method; format: functional; in short: as §3
# [21] = system: Aspergillus niger; test: Antifungal activity against Aspergillus niger ATCC 6275 after 72 hrs by serial dilution method; format: functional; conditions: ATCC 6275, 72 h; in short: as §3
# [22] = system: Aspergillus flavus; test: Antifungal activity against Aspergillus flavus ATCC 9643 after 72 hrs by serial dilution method; format: functional; conditions: ATCC 9643, 72 h; in short: as §3
# [23] = system: Aspergillus versicolor; test: Antifungal activity against Aspergillus versicolor ATCC 11730 after 72 hrs by serial dilution method; format: functional; conditions: ATCC 11730, 72 h; in short: as §3
# [24] = system: Fulvia fulva; test: Antifungal activity against Fulvia fulva after 72 hrs by serial dilution method; format: functional; in short: as §3
# [25] = system: Talaromyces funiculosus; test: Antifungal activity against Penicillium funiculosum ATCC 36839 treated for 72 hrs followed by sub-cultivated for 5 days by serial dilution method; format: functional
# In short: (§4)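 MFC obtained after the 72 h, 28 °C malt-broth microdilution (spore inoculum about 1.0 × 10^5 per well, compounds from 1 mg/ml DMSO). 2 µl was serially subcultured into 100 µl broth per well and incubated a further 5 days at 28 °C. MFC is the lowest concentration with no visible growth, taken as 99.5% killing of the original inoculum.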
# [26] = system: Penicillium ochrochloron; test: Antifungal activity against Penicillium ochrochloron ATCC 9112 treated for 72 hrs followed by sub-cultivated for 5 days by serial dilution method; format: functional; in short: as §4
# [27] = system: Trichoderma viride; test: Antifungal activity against Trichoderma viride IAM 5061 treated for 72 hrs followed by sub-cultivated for 5 days by serial dilution method; format: functional; in short: as §4
# [28] = system: Aspergillus fumigatus; test: Antifungal activity against Aspergillus fumigatus human isolate treated for 72 hrs followed by sub-cultivated for 5 days by serial dilution method; format: functional; in short: as §4
# [29] = system: Aspergillus niger; test: Antifungal activity against Aspergillus niger ATCC 6275 treated for 72 hrs followed by sub-cultivated for 5 days by serial dilution method; format: functional; in short: as §4
# [30] = system: Aspergillus flavus; test: Antifungal activity against Aspergillus flavus ATCC 9643 treated for 72 hrs followed by sub-cultivated for 5 days by serial dilution method; format: functional; in short: as §4
# [31] = system: Aspergillus versicolor; test: Antifungal activity against Aspergillus versicolor ATCC 11730 treated for 72 hrs followed by sub-cultivated for 5 days by serial dilution method; format: functional; in short: as §4
# [32] = system: Fulvia fulva; test: Antifungal activity against Fulvia fulva treated for 72 hrs followed by sub-cultivated for 5 days by serial dilution method; format: functional; in short: as §4
Compound,MIC [1],MIC [2],MIC [3],MIC [4],MIC [5],MIC [6],MIC [7],MIC [8],MBC [9],MBC [10],MBC [11],MBC [12],MBC [13],MBC [14],MBC [15],MBC [16],MIC [17],MIC [18],MIC [19],MIC [20],also measured
COc1cc(Cc2nnc(NC(C)C)s2)c(S(=O)(=O)N(C)C)cc1OC,380 µM,250 µM,380 µM,380 µM,250 µM,460 µM,250 µM,380 µM,460 µM,500 µM,380 µM,460 µM,380 µM,460 µM,500 µM,460 µM,250 µM,500 µM,130 µM,130 µM,MIC [21]: 250 µM; MIC [22]: 250 µM; MIC [23]: 250 µM; MIC [24]: 130 µM; MFC [25]: 500 µM; MFC [26]: 750 µM; MFC [27]: 250 µM; MFC [28]: 250 µM; MFC [29]: 750 µM; MFC [30]: 750 µM; MFC [31]: 750 µM; MFC [32]: 250 µM
CN[C@@H]1[C@H](O[C@H]2[C@H](O[C@H]3[C@H](O)[C@@H](O)[C@H](N=C(N)N)[C@@H](O)[C@@H]3N=C(N)N)O[C@@H](C)[C@]2(O)C=O)O[C@@H](CO)[C@H](O)[C@H]1O [STREPTOMYCIN],40 µM,90 µM,170 µM,170 µM,170 µM,170 µM,170 µM,260 µM,90 µM,170 µM,340 µM,340 µM,340 µM,340 µM,340 µM,520 µM,,,,,
c1ccc(-c2ccc(C(c3ccccc3)n3ccnc3)cc2)cc1 (stereo unspecified) [BIFONAZOLE],,,,,,,,,,,,,,,,,640 µM,480 µM,640 µM,480 µM,MIC [21]: 480 µM; MIC [22]: 480 µM; MIC [23]: 320 µM; MIC [24]: 320 µM; MFC [25]: 800 µM; MFC [26]: 640 µM; MFC [27]: 800 µM; MFC [28]: 640 µM; MFC [29]: 640 µM; MFC [30]: 640 µM; MFC [31]: 640 µM; MFC [32]: 640 µM
CC(=O)N1CCN(c2ccc(OCC3COC(Cn4ccnc4)(c4ccc(Cl)cc4Cl)O3)cc2)CC1 (stereo unspecified) [KETOCONAZOLE],,,,,,,,,,,,,,,,,380 µM,3800 µM,4750 µM,380 µM,MIC [21]: 380 µM; MIC [22]: 2850 µM; MIC [23]: 380 µM; MIC [24]: 380 µM; MFC [25]: 950 µM; MFC [26]: 3800 µM; MFC [27]: 5700 µM; MFC [28]: 950 µM; MFC [29]: 950 µM; MFC [30]: 3800 µM; MFC [31]: 950 µM; MFC [32]: 950 µM
CC1(C)S[C@@H]2[C@H](NC(=O)[C@H](N)c3ccccc3)C(=O)N2[C@H]1C(=O)O [AMPICILLIN],250 µM,250 µM,250 µM,370 µM,740 µM,370 µM,250 µM,370 µM,370 µM,370 µM,370 µM,490 µM,1240 µM,490 µM,490 µM,740 µM,,,,,
